# From PubChem
# APP 5'UTR act – activates APP 5'UTR luciferase reporter; SH-SY5Y APP 5'UTR luciferase reporter, luminescence; zero percent = DMSO vehicle wells; activation, % at 2 µM; 1% of 190,000 active; AID 1276;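 active = activation above a set limit, based on mean plus 3 SD of controls, cut at about 140% in these data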
# NF-kB neuron act – compounds increasing NF-kB expression in human neuronal cells. fold change at 12.5 µM. 1.6% of 190,000 active. AID 1239. NF-kB reporter expression; stronger effect = higher value; in the data active = fold change above about 3.3
# STAT3 activator – increases IL-6 driven STAT3 reporter signal | AID 871 | U3A cells, IL-6 STAT3-luciferase reporter, luminescence; 100% = signal with IL-6 EC80 alone | 0.91% of 190,000 active | activation (% of control), % at 5.6 µM;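 active = activation above the screen-wide mean of compound activation plus 3 SD, cut at about 130% in these data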;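 also: 0% = background luminescence of wells with medium and substrate only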
#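 Test system: STAT3-luciferase reporter U3A cells; Detection: reporter luminescence signal; Times: 1 h compound pre-exposure, 6 h IL-6 stimulation, 37 °C; Benchmarks: IL-6-only high control; Also added: IL-6 stimulus at 33 ng/mL final.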
# STAT3 inh – reduces IL-6 driven STAT3 reporter signal. U3A cells, IL-6 STAT3-luciferase reporter, luminescence; host cell line lacks STAT1. inhibition, % at 5.5 µM. 0.89% of 190,000 active. AID 862;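 active = inhibition above the mean inhibition across all screened compounds plus 3 SD, cut at about 44% in these data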;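 also: 0% = DMSO only wells and 100% = 100 µM nifuroxazide control wells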
# STAT1 inh – inhibitors of IFN-gamma induced STAT1 signaling | NIH 3T3 STAT1-luciferase reporter, luminescence | inhibition, % at 5.5 µM | 0.35% of 200,000 active | AID 920;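 active = inhibition above a set limit, the mean inhibition across all tested compounds plus 3 SD, cut at about 34% in these data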;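 also: 0% = IFN-gamma with DMSO and 100% = IFN-gamma with 300 µM nifuroxazide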
# STAT1 act – activators of IFN-gamma induced STAT1 signaling; activation (% of control), % at 5.5 µM; 2.6% of 200,000 active; NIH 3T3 STAT1-luciferase reporter, luminescence; 100% = IFN-gamma alone, no compound;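 active = activation above the screen-wide mean activation plus 3 SD, cut at about 130% in these data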;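 also: raw ratio to IFN-gamma control signal so 100% means no change and 0% no light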
# Starred values were filed as active, the others as inactive; . = no result shown. Shown are actives, neighbours in structure and some others; about 5.1% of the full set was active somewhere.
SMILES,APP 5'UTR act,NF-kB neuron act,STAT3 activator,STAT3 inh,STAT1 inh,STAT1 act
COc1ccc2c(c1OC)C(=O)N1c3ccccc3SC21 (configuration not stated),79.3,1.96,121.5,-22.2,-53.3,148.9*
Cn1cc(Br)c(C(=O)NN2C(=O)C3C4C=CC(C5CC45)C3C2=O)n1 (configuration not stated),7.0,0.97,94.8,11.3,-3.9,101.5
CSc1nnc(-c2ccc(F)cc2)o1,3.0,0.87,92.4,17.4,-8.2,107.5
O=C(NC(=S)Nc1ccccn1)c1ccco1,99.6,2.27,94.1,9.6,-35.8,132.0*
CC1CCCN(Cc2csc(N)n2)C1 (configuration not stated),-10.3,1.19,97.5,5.2,-3.7,102.9
Cc1ccnc(NC(=O)/C=C/c2cccs2)c1,191.0*,1.08,74.8,28.8,-40.3,136.8*
Cc1cccc(N(CC(=O)NCc2ccco2)C(=O)CCC(=O)Nc2nccs2)c1,-3.0,1.01,98.7,5.9,3.1,95.6
COc1cccc(NC(=O)CSc2nc3ccsc3c(=O)n2-c2ccc(C(=O)O)cc2)c1,-17.8,1.07,99.2,1.6,2.2,98.6
CCOc1ccc(NC(=O)c2nccnc2CO)cc1,61.4,3.2,77.8,28.9,-48.3,143.9*
COc1cc(CN2CCCC(CO)(Cc3cccc(Cl)c3)C2)cc2c1OCO2 (configuration not stated),-18.2,1.14,104.3,-0.5,0.0,98.5
Clc1ccccc1OCc1nnc(-c2ccccc2)o1,57.9,3.42*,143.6*,-48.5,-57.8,151.2*
Cc1ccc(C(=O)NCC(=O)OCC(=O)c2ccc3c(c2)NC(=O)CO3)cc1C,-0.2,1.29,110.5,-11.0,-3.9,102.5
COc1ccc(NC(=O)Cn2nnc(C(=O)NCCc3ccc(OC)c(OC)c3)c2N)c(OC)c1,27.4,1.17,98.8,6.4,15.7,86.7
COc1ccc(-n2nc([N+](=O)[O-])c(=NCc3cccnc3)n2O)cc1,48.0,2.7,102.6,-5.5,-54.8,148.8*
C=CCOc1ccc(/C=C/C(C)=N\O)cc1,91.6,4.19*,98.8,5.2,-34.9,131.9*
Cc1cc(C)c2c(N)c3ccccc3nc2n1,-11.0,1.27,128.7,-23.7,-35.8,132.3*
CCCN1C(=O)S/C(=C\c2ccc(N3CCOCC3)cc2C)C1=O,13.6,0.95,103.4,3.6,-20.7,118.9
COc1cc2c(cc1NC(=O)C1CCCO1)oc1ccccc12 (configuration not stated),161.7*,5.59*,166.3*,-76.5,-51.0,147.0*
COC(=O)C1CSC(C(=O)OC)N1C(=O)CN1CCN(c2ccc(OC)cc2)CC1 (configuration not stated),-7.9,0.99,97.5,9.6,-2.5,100.9
O=C(Nc1ccc2c(c1)OCCO2)NC12CC3CC(CC(C3)C1)C2,90.0,1.71,111.5,-13.6,-45.8,142.3*
N=c1c2c(n(Cc3ccc(F)cc3)c3c1CCC3)CCC2,-4.5,0.56,76.4,34.9,14.2,87.0
COc1cccc(C(=O)Nc2ccccc2F)c1,19.2,1.85,91.7,11.8,-33.4,132.0*
O=C(CSCc1ccc(Cl)cc1Cl)Nc1nccs1,6.2,1.03,99.8,4.0,1.8,98.4
Cc1ccc(/C=N/NC(=O)Nc2ccccc2)o1,106.6,1.25,102.8,-3.2,-54.4,147.7*
Cc1cc(C)cc(N=c2c([N+](=O)[O-])nn(-c3ccc4c(c3)OCCO4)n2O)c1,-22.8,0.45,91.9,17.0,-4.4,102.1
SMILES,APP 5'UTR act,NF-kB neuron act,STAT3 activator,STAT3 inh,STAT1 inh,STAT1 act
O=c1c2c3c(sc2ncn1/N=C/c1ccc([N+](=O)[O-])o1)CCCC3,-18.9,4.05*,111.4,-2.8,4.4,96.0
O=C(Nc1ccc(C(=O)O)cc1)/C(=C\c1cccc([N+](=O)[O-])c1)NC(=O)c1ccc(Br)o1,9.1,1.15,96.6,7.6,2.3,96.7
CCCCOc1ccc(-c2ncc(Cl)cn2)cc1,11.8,3.72*,90.9,14.0,-23.9,122.0
O=C(CSc1nc2ccccc2o1)Nc1nc2ccccc2s1,19.8,1.06,130.5,-31.2,-8.1,107.5
Nc1c(N=Nc2ccccc2F)c(=O)[nH]n1-c1ccccc1,61.1,3.08,104.2,-3.8,-38.6,134.5*
Cc1ccc(C(=O)Nc2ccc3cn[nH]c3c2)cc1S(=O)(=O)N1CCOCC1,1.6,.,141.9*,-40.3,-31.6,129.5*
COc1ccc2c(c1)CCC1C2=NN(/C(C)=C\C(C)=O)C1c1ccc(F)cc1 (configuration not stated),43.1,1.82,127.8,-20.8,-35.1,130.0*
COc1ccccc1CNC(=O)[C@@H]1CCCN1S(=O)(=O)c1ccc(C)cc1,-11.9,1.05,106.8,-1.0,4.1,94.9
CCCn1c(-c2ccc(OC)cc2)nc2ccccc21,15.6,0.77,100.5,3.5,8.4,92.2
c1ccc(-c2n[nH]c(-c3ccccn3)n2)nc1,46.3,1.99,102.7,0.4,-48.4,144.5*
O=C(Nc1cccc(S(=O)(=O)C(F)F)c1)c1ccc(Cl)c(S(=O)(=O)N2CCOCC2)c1,22.2,0.32,88.7,19.3,7.0,92.4
Cc1cnc(NC(=O)C2CCCO2)s1 (configuration not stated),16.5,1.1,104.5,-0.8,-2.5,102.4
COc1cccc(-c2nc(-c3ccccc3)no2)c1,128.1,7.26*,113.1,-12.4,-42.8,149.5*
CCCNC(=O)c1noc2c1CCc1cc(OC)ccc1-2,159.5*,6.07*,69.2,40.5,-13.5,110.3
CC(C)c1cc(N2CCC(=O)NC2=O)cc(C(=O)O)c1O,2.4,1.12,106.8,-6.8,3.7,96.1
CC(C)CNC(=O)COc1ncnc2sccc12,9.3,1.19,89.1,20.0,2.3,96.6
COc1ccccc1Oc1ccc(NC(=O)c2ccccc2)cc1,8.2,1.32,100.9,4.7,-11.0,107.8
CCNC(=S)NNC(=O)c1cc(-c2cccc(C)c2)nc2ccccc12,22.4,1.59,79.2,27.3,12.8,88.3
CN(C)c1ccc(C(=O)c2ccc(N(C)C)c3ccccc23)cc1,-95.4,5.23*,146.1*,-52.5,-32.3,139.2*
CC1CCC(C(C)C)C(OC(=O)CSc2nccc(=O)[nH]2)C1 (configuration not stated),15.1,1.41,103.2,0.9,0.3,99.7
CCOC(=O)c1nn(-c2ccc3c(c2)OCCO3)cc1O,157.8*,1.14,86.1,19.5,1.7,96.2
CC1(C)Cc2ccccc2C2=NNC(=O)C2=N1,-0.9,0.4,102.5,1.0,-42.1,138.8*
Nc1nc(-c2ccc(C(=O)O)cc2)cs1,40.1,1.19,104.8,-3.3,-1.6,100.9
